Legend:
Mus musculus [1] = test: Absorbance at 350 nM of a solution of melanosomes […] from tumor after ip injection at 30 min of assay as a measure of pigment content of tissue; format: functional
Mus musculus [2] = test: Absorbance at 350 nM of a solution of melanosomes obtained by treatment in hot alkali from tumor after ip injection at 180 min of assay as a measure of pigment content of tissue; format: functional
Mus musculus [3] = organism: Mus musculus; test: HPCL quantitation of resulting degradation product, pyrrole-2,3,5-tricarboxylic acid (PTCA) content after tumor isolation at 90 min of assay; format: functional, organism-based
Outline: (§1)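 B16 tumours were grown s.c. in female C57Bl/6 mice, which were given 10 μCi [2-14C]TU two weeks later. At each time point, melanosomes were isolated by sucrose density gradient ultracentrifugation. 4 mg was oxidized with alkaline H2O2 (1 M NaOH, 30% H2O2) for 3 h at 25 °C. PTCA was quantified by HPLC with 280 nm detection and expressed per mg.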

Mus musculus [4] = organism: Mus musculus; test: HPCL quantitation of resulting degradation product, pyrrole-2,3,5-tricarboxylic acid (PTCA) content after tumor isolation at 0 min of assay; format: functional, organism-based; outline: as §1
Mus musculus [5] = test: Specific Incorporation (cpm/mg of melanin) of melanin after isolation from tumor after ip injection at 30 min of assay; format: functional
Outline: (§2)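 Mice (female C57Bl/6, s.c. B16 melanoma, two weeks) received 10 μCi [2-14C]TU and were euthanized at the noted times. Tumours were weighed, frozen, homogenized in 1% acetic acid–ethanol (30:70) and centrifuged. Melanosomal melanin was purified on a sucrose density gradient, dried to constant weight, and radioactivity was expressed as cpm/mg melanin.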

Mus musculus [6] = organism: Mus musculus; test: HPCL quantitation of resulting degradation product, pyrrole-2,3,5-tricarboxylic acid (PTCA) content after tumor isolation at 180 min of assay; format: functional, organism-based; outline: as §1
Mus musculus [7] = organism: Mus musculus; test: HPCL quantitation of resulting degradation product, pyrrole-2,3,5-tricarboxylic acid (PTCA) content after tumor isolation at 30 min of assay; format: functional, organism-based; outline: as §1
Mus musculus [8] = test: Specific Incorporation (cpm/mg of melanin) of melanin after isolation from tumor after ip injection at 180 min of assay; format: functional; outline: as §2
Mus musculus [9] = test: Absorbance at 350 nM of a solution of melanosomes obtained by treatment in hot alkali from tumor after ip injection at 90 min of assay as a measure of pigment content of tissue; format: functional
Mus musculus [10] = test: Absorbance at 350 nM of a solution of melanosomes obtained by treatment in hot alkali from tumor after ip injection at 0 min of assay as a measure of pigment content of tissue; format: functional
Mus musculus [11] = test: Specific Incorporation (cpm/mg of melanin) of melanin after isolation from tumor after ip injection at 90 min of assay; format: functional; outline: as §2

O=c1cc[nH]c(=S)[nH]1 [THIOURACIL]
Activity (Mus musculus [1]): 0.032 | Activity (Mus musculus [2]): 0.043 | Concentration (Mus musculus [3]): 560 ng/mg | Concentration (Mus musculus [4]): 1120 ng/mg | Specific incorporation (Mus musculus [5]): 2500 c.p.m. (mg of melanin)-1 | Concentration (Mus musculus [6]): 589 ng/mg | Concentration (Mus musculus [7]): 493 ng/mg | Specific incorporation (Mus musculus [8]): 2300 c.p.m. (mg of melanin)-1 | Activity (Mus musculus [9]): 0.036 | Activity (Mus musculus [10]): 0.071 | Specific incorporation (Mus musculus [11]): 2600 c.p.m. (mg of melanin)-1
